OX1R antag-1: blocks the human orexin 1 receptor; O43613; 330,000 compounds, 1.8% hits; inhibition, % at 6.6 µM; OX1R-expressing cells, FRET antagonist read-out; in the data active means inhibition mostly above about 38%, no sharp cut-off; inactive means mostly below about 40%
CHO parental Ca: counter-screen: ATP calcium response change in parental CHO cells. parental CHO-K1, ATP-induced calcium, Fluo-8 fluorescence. inhibition, % at 5.6 µM. 330,000 compounds, 0.63% hits. AID 463079;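 active means inhibition above that plate's mean sample inhibition plus 3 SD, cut at about 26% in these data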
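test system = CHO parental line | reagent = ATP stimulus | measured by = intracellular calcium via Fluo-8 no-wash fluorescent dye | control set = ATP and no-ATP DMSO wells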
TRPML3 ag: human mucolipin-3 channel agonism. Q8TDD5. HEK293 TRPML3-YFP, Fluo-8 calcium fluorescence; 100% = the carbachol control signal. activation, % at 3 µM. 220,000 compounds, 0.29% hits;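 active means activation above its plate's cutoff, the mean activation of the plate's test wells plus 3 SD, cut at about 12% in these data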
Target sequence (Q8TDD5 whole entry, looked up): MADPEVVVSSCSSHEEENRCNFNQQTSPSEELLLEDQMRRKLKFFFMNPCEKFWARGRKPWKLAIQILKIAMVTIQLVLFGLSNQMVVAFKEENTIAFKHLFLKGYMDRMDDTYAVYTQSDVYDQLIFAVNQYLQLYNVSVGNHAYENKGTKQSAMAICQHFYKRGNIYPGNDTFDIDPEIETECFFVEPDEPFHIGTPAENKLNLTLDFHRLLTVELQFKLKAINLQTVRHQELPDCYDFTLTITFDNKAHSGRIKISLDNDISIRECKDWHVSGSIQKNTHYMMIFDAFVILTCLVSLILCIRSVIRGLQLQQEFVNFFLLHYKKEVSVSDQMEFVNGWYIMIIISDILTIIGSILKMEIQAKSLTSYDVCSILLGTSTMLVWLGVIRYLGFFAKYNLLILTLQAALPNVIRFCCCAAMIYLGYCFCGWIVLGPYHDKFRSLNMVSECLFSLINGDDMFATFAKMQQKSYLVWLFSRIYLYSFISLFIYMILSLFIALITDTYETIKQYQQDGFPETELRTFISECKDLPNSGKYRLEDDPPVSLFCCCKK
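Test system: HEK293 cells stably carrying human TRPML3-YFP; Doses: single dose, 3 µM final nominal compound, 0.3% DMSO final; Schedule: dye loading 1 h 37 °C then 30 min ambient, 125 s read; Technique: Fluo-8 calcium fluorescence; Benchmarks: high control carbachol 87 µM, low control DMSO.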
zfTRPN1 agonist: activates the zebrafish TRPN1 channel | HEK293 zebrafish TRPN1-YFP, Fluo-8 calcium fluorescence; 100% = response to 87 µM carbachol | activation, % at 3 µM | 220,000 compounds, 0.18% hits;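 active means activation above its plate's cutoff, the mean activation of test wells on that plate plus 3 SD, cut at about 19% in these data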
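Material: zebrafish TRPN1-YFP in HEK293 cells; Doses: single test compound dose, 3 µM nominal, 0.3% DMSO; Timing: dye loading 1 h at 37 °C, then 30 min room temperature; Technique: intracellular calcium fluorescence with Fluo-8; Benchmarks: high carbachol 87 µM, low DMSO alone.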
OX1R antag-2: antagonists of human orexin 1 receptor | inhibition, % at 5 µM | 330,000 compounds, 0.43% hits | CHO/OX1R cells, Fluo-8 calcium fluorescence, orexin A | AID 434989;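 active means inhibition above its plate's threshold, mean inhibition of all tested compounds on the plate plus 3 SD, cut at about 37% in these data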
Large screens that a line does not name were inactive. Rows were chosen to be rich in hits. Some 2.5% of all compounds tested hit in one or more screens of this group.

COC(=O)C(/C=N/OCc1ccc([N+](=O)[O-])cc1)NC(=O)c1cccc(Cl)c1 (stereo not given)	zfTRPN1 agonist 20
O=C1C2CC=CCC2C(=O)N1c1ccc(N2CCN(c3ccccn3)CC2)c([N+](=O)[O-])c1 (stereo not given)	CHO parental Ca 46
O=C(O)c1ccc2c(c1Sc1ccccc1)C(=O)c1ccccc1C2=O	none
Cc1cc(C)n2nc(N)c(N=Nc3cccc(Cl)c3)c2n1	OX1R antag-1 50.7
C[C@H](CO)N1C[C@H](C)[C@@H](CN(C)Cc2ccc(Cl)c(Cl)c2)Oc2c(NS(=O)(=O)c3ccc(F)cc3)cccc2C1=O	none (no result: TRPML3 ag, zfTRPN1 agonist)
O=C(CCc1ccccc1)Oc1ccccc1[N+](=O)[O-]	none (no result: TRPML3 ag, zfTRPN1 agonist)
CCN(C(=O)Cn1cnc2cc([N+](=O)[O-])ccc2c1=O)C1CCS(=O)(=O)C1 (stereo not given)	OX1R antag-1 63
COc1cccc(/C=N/N2C(=O)CSC2=S)c1O	none
COc1ccc(-c2cc(C(=O)N3CCN(c4cccc(C)c4C)CC3)c3ccccc3n2)cc1OC	none (no result: TRPML3 ag, zfTRPN1 agonist)
COc1ccc(NC(=O)CC2SC(=NCC3CCCO3)NC2=O)c([N+](=O)[O-])c1 (stereo not given)	OX1R antag-1 50
O=[N+]([O-])c1ccc(N=Nc2c(Cl)cc(O)cc2Cl)cc1	OX1R antag-1 58, CHO parental Ca 67, TRPML3 ag 16, zfTRPN1 agonist 20, OX1R antag-2 39
O=C(CSc1nnc(NC(=O)c2ccccc2F)s1)NCC1CCCO1 (stereo not given)	none (no result: TRPML3 ag, zfTRPN1 agonist)
COc1ccccc1/C=C/C(=O)OCc1nc2ccccc2c(=O)[nH]1	OX1R antag-1 46
CC(C)(C)C(=O)/C=c1\s/c(=C\c2ccc(-c3ccc([N+](=O)[O-])cc3)o2)c(=O)n1CC(=O)NC(N)=O	CHO parental Ca 64, TRPML3 ag 16, zfTRPN1 agonist 31, OX1R antag-2 71
O=C(CN1C(=O)CSc2cc(S(=O)(=O)N3CCCCCC3)ccc21)NCCc1ccccc1	none
Cc1ccc(NC(=O)c2cc3c(s2)CCCC3)cc1S(=O)(=O)Nc1ccccc1Cl	OX1R antag-1 70
CCN(CC(=O)NCc1cccs1)C(=O)c1ccc([N+](=O)[O-])o1	OX1R antag-1 64 (no result: TRPML3 ag, zfTRPN1 agonist)
CCSc1cnn(-c2ccccc2)c(=O)c1SCC	none
CN(C)c1cc(-c2ccc([N+](=O)[O-])cc2)oc(=O)c1Cl	OX1R antag-1 49
NC(=O)Nc1ccc(C(=O)OCC(=O)N2CCCC2=O)cc1	none (no result: TRPML3 ag, zfTRPN1 agonist)
CCO[C@H]1c2c(ccc3ccc(=O)oc23)OC(C)(C)[C@@H]1O	none (no result: TRPML3 ag, zfTRPN1 agonist)
COc1ccc(-c2cc(=O)oc3c(C)c(OC(C)C(=O)Nc4ccc(CN5CCOCC5)cc4)ccc23)cc1 (stereo not given)	none (no result: TRPML3 ag, zfTRPN1 agonist)
CCCCn1c(N)c(N(CCC(C)C)C(=O)c2ccc([N+](=O)[O-])s2)c(=O)[nH]c1=O	OX1R antag-1 37 (no result: TRPML3 ag, zfTRPN1 agonist)
CCOc1cc(/C=C2\SC(=S)N(Nc3ccccc3)C2=O)ccc1O	TRPML3 ag 15.8, zfTRPN1 agonist 22.1
CC(=O)c1ccc(NC(=O)CSc2nnc(-c3ccco3)o2)cc1	none (no result: TRPML3 ag, zfTRPN1 agonist)
COc1cccc(-c2cc(C(F)(F)F)n3ncc(C(=O)N4CCc5ccccc5C4)c3n2)c1	none
Cn1cc(C(=O)N/N=C/c2ccc3c(c2)OCO3)c2ccccc21	OX1R antag-1 43
COC(=O)c1cnn2c(C(F)(F)F)cc(-c3ccccc3)nc12	none
COCC(C)NC(C(=O)Nc1ccc(Cl)c([N+](=O)[O-])c1)c1ccccc1 (stereo not given)	CHO parental Ca 81
c1ccc(Nc2nc(-c3ccccc3)ns2)cc1	OX1R antag-1 49 (no result: TRPML3 ag, zfTRPN1 agonist)
O=C(COC(=O)CN1C(=O)NC2(CCCC2)C1=O)Nc1ccccc1C(F)(F)F	none (no result: TRPML3 ag, zfTRPN1 agonist)
COc1ccc(NC(=O)c2cc3c(=O)n(C)c4ccccc4c3s2)cc1OC	OX1R antag-1 54
CN(C)c1ccc(/C=C2\CCC/C(=C\c3ccccc3)C2=O)cc1	CHO parental Ca 51
Cc1ccc(CSC(Nc2ccc(F)cc2)=C(C#N)C#N)cc1	TRPML3 ag 15, zfTRPN1 agonist 25
O=C1CN(C(=O)C2CCC(=O)N(CCc3ccc(Cl)cc3)C2)CCN1 (stereo not given)	none (no result: TRPML3 ag, zfTRPN1 agonist)
O=C(CCN1CCOCC1)NNC(=O)c1ccc(Cl)c([N+](=O)[O-])c1	none (no result: TRPML3 ag, zfTRPN1 agonist)
CCCNC(=O)C1CCN(S(=O)(=O)c2cccc3nonc23)CC1	none
COc1cccc(CNC(=O)CCCc2c[nH]c3ccccc23)c1	none (no result: TRPML3 ag, zfTRPN1 agonist)
Cc1ccccc1C(=O)N=c1ccn(-c2nc3ccccc3nc2NS(=O)(=O)c2ccccc2)cc1	none (no result: TRPML3 ag, zfTRPN1 agonist)
CC(=O)Oc1c(C)c(=O)n(C)c2ccccc12	none
COc1ccccc1CCNC(=O)C(=O)NCC1OCCCN1S(=O)(=O)c1cc(C)ccc1C (stereo not given)	OX1R antag-1 66 (no result: TRPML3 ag, zfTRPN1 agonist)
CCN1CCN(S(=O)(=O)c2cccc3nsnc23)CC1	none
CC(C)Cn1c(N)c(C(=O)CSc2ccc3c(c2)OCCO3)c(=O)n(C)c1=O	CHO parental Ca 55
O=C(Nc1cccc(S(=O)(=O)Nc2ccccc2F)c1)c1ccc2ccccc2n1	OX1R antag-1 82
CCN(CC)c1ccc(/C=C/c2cccc[n+]2C)c(OC)c1	CHO parental Ca 36 (no result: TRPML3 ag, zfTRPN1 agonist)
Cc1c(C#N)c(O)n(C)c(=O)c1N=Nc1ccc(S(N)(=O)=O)cc1	none (no result: OX1R antag-1, CHO parental Ca, OX1R antag-2)
CCCCCOC(=O)Cn1c(=O)oc2ccccc21	none
COc1ccccc1OC(C)C(=O)Nc1ccccc1C(=O)NCc1cccnc1 (stereo not given)	none (no result: TRPML3 ag, zfTRPN1 agonist)
O=S(=O)([O-])CCC[n+]1c(/C=C\Nc2ccccc2)oc2ccc(-c3ccccc3)cc21	TRPML3 ag 25, zfTRPN1 agonist 119 (no result: OX1R antag-1, CHO parental Ca, OX1R antag-2)
CCn1cc(C(=O)NC2CCCc3c2cnn3-c2cccc(C)c2C)cn1 (stereo not given)	CHO parental Ca 54 (no result: TRPML3 ag, zfTRPN1 agonist)
CCS(=O)(=O)c1ncc(Cl)c(C(=O)Nc2ccc(S(=O)(=O)N3CCCC(C)C3)cc2)n1 (stereo not given)	CHO parental Ca 47, OX1R antag-2 41 (no result: TRPML3 ag, zfTRPN1 agonist)
CCc1ccc(NC(=O)c2cc3c(C)nc4ccccc4c3o2)cc1	OX1R antag-1 59.9
Cc1cc(/C=N/n2cnnc2)c(C)n1-c1ccc(OCc2ccccc2F)cc1	CHO parental Ca 56
COc1ccc(C2CC(=O)c3cnc(N4CCc5ccccc54)nc3C2)cc1OC (stereo not given)	none
O=C(CCNS(=O)(=O)c1ccc(OC(F)(F)F)cc1)N1CCN(C/C=C/c2ccccc2)CC1	none (no result: TRPML3 ag, zfTRPN1 agonist)
COc1ccc2ccccc2c1/C=N/NC(=O)c1sc(N)c(C#N)c1C	none
O=c1c2ccccc2nc2c3ccccc3c(NCc3cccnc3)nn12	none
COc1ccc(-c2noc(COc3ccccc3OC)n2)cc1OC	OX1R antag-1 47
COc1ccc(C(=O)OCC(=O)c2c[nH]c3ccccc23)cc1OC	OX1R antag-1 32 (no result: TRPML3 ag, zfTRPN1 agonist)
Cc1cccc(NC(=O)c2ccc(N3C(=O)C4C5C=CC(C6CC56)C4C3=O)cc2)c1 (stereo not given)	CHO parental Ca 46 (no result: TRPML3 ag, zfTRPN1 agonist)
COCCn1c(SCC(=O)N2CCCCC2)nc2c(c1=O)SC(C)C2 (stereo not given)	CHO parental Ca 100 (no result: TRPML3 ag, zfTRPN1 agonist)
